Measurements as given in publication PMC7366207 (Journal of Antimicrobial Chemotherapy, 2020).

Columns and labels:
[1] = assay type: in vivo, human; conditions: oral 30 mg/day, steady state
[2] = assay type: in vivo, human; conditions: LATTE
Outline: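 LATTE participants received oral drug 10, 30 or 60 mg once daily with two nucleoside analogues for 24 weeks, then with rilpivirine 25 mg daily to Week 72. Maximum on-treatment change from baseline in serum ALT and total bilirubin, regardless of dose, measured centrally as multiples of ULN. Linear regression on predicted UGT1A1/UGT1A9 activity, with covariates kept if P<0.05.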

[3] = Last oral lead-in cabotegravir trough; assay type: in vivo, human; conditions: for Low-versus-normal fold-change between mean cabotegravir trough concentrations: last oral trough on Day 1 (oral 30 mg); for Mean cabotegravir trough concentration: last oral trough on Day 1
Outline: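 Human PK in LATTE-2 (4-weekly arm): daily oral 30 mg plus abacavir/lamivudine for 20 weeks. Day 1 trough taken 20–28 h after the last home oral dose. Plasma drug measured by validated LC-MS (LLOQ 25 ng/mL). Predicted UGT1A1 activity: normal with no *6/*28/*37 (*36 counted as wild type), reduced with one copy, low with two. Fold-change taken as the ratio of mean troughs.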

[4] = system: UGT1A1; conditions: cited from earlier work
[5] = system: UGT1A9; conditions: cited from earlier work
[6] = system: uridine 5′-diphospho-glucuronosyltransferase (UGT); conditions: cited from earlier work
[7] = cited from earlier work
[8] = oral dolutegravir 50 mg/day; same allele and activity definitions; cited from earlier work
[9] = system: cytochrome P450 3A4; conditions: cited from earlier work
[10] = fast versus normal predicted UGT1A9 activity
[11] = low versus normal predicted UGT1A1 activity
[12] = oral 10, 30 and 60 mg, fast versus normal predicted UGT1A9 activity
[13] = oral 10, 30 and 60 mg, low versus normal predicted UGT1A1 activity

In the case of `C[C@H]1CO[C@@H]2Cn3cc(C(=O)NCc4ccc(F)cc4F)c(=O)c(O)c3C(=O)N12` [cabotegravir], the “Association of predicted UGT1A9 activity with exposure measures” value [1] is reported as “not significantly associated”, the “Elevation in oral AUCtau associated with low predicted UGT1A1 activity” value [1] is reported as 41% and the “Elevation in oral Cmax associated with low predicted UGT1A1 activity” value [1] is reported as 28%. For the same compound, the “AUCtau, fold-change in exposure (fast versus normal)” value [1, 10] was 1.04 fold, the “Cmax, fold-change in exposure (fast versus normal)” value [1, 10] was 1.03 fold and the “Ctau, fold-change in exposure (fast versus normal)” value [1, 10] was 0.98 fold. The “AUCtau, fold-change in exposure (low versus normal)” value [1, 11] was 1.41 fold, the “Cmax, fold-change in exposure (low versus normal)” value [1, 11] was 1.28 fold and the “Ctau, fold-change in exposure (low versus normal)” value [1, 11] was 1.50 fold. The “ALT change from BL, fold-change (fast versus normal)” value [2, 12] was 1.68 fold, the “Tbili change from BL, fold-change (fast versus normal)” value [2, 12] was 0.69 fold and the “ALT maximum change from baseline, fold-change (low versus normal)” value [2, 13] was 0.68 fold. The “Tbili maximum change from baseline, fold-change (low versus normal)” value [2, 13] was 2.45 fold, the “Association of predicted UGT1A1 activity with maximum change in ALT” value ([2]; oral any dose) was “no significant association” and the “Participants with maximum on-treatment ALT elevation ≥3× ULN” value ([2]; among the 5 participants with Tbili increases of 1.5× ULN or greater) was “none”. For the same compound, the “Low-versus-normal fold-change between mean cabotegravir trough concentrations” value ([3]; 4 weekly group) was 1.57 fold, the “Mean cabotegravir trough concentration” value ([3]; 4 weekly group, low predicted UGT1A1 activity) was 6.11 µg/mL and the “Mean cabotegravir trough concentration” value ([3]; 4 weekly group, normal predicted UGT1A1 activity) was 3.88 µg/mL. The “Low-versus-normal fold-change between mean cabotegravir trough concentrations” value ([3]; 8 weekly arm) was 1.19 fold, the “Mean cabotegravir trough concentration” value ([3]; 8 weekly arm, low predicted UGT1A1 activity) was 5.10 µg/mL and the “Mean cabotegravir trough concentration” value ([3]; 8 weekly arm, normal predicted UGT1A1 activity) was 4.28 µg/mL. The “Effect on UGT1A1 expression or activity” value [4] was “does not functionally affect UGT1A1 expression or activity”, the “Metabolism by UGT1A1” value [4] was “primarily metabolized by UGT1A1” and the “Metabolism by UGT1A9” value [5] was “minor contribution by UGT1A9”. The “Inhibition or induction of UGT” value [6] was “not an inhibitor or inducer” and the Aqueous solubility [7] was “low aqueous solubility”.
In the case of `C[C@@H]1CCO[C@H]2Cn3cc(C(=O)NCc4ccc(F)cc4F)c(=O)c(O)c3C(=O)N12` [dolutegravir], the “Increase in AUCtau associated with low UGT1A1 activity” value [8] is given as 46%, the “Increase in Cmax associated with low UGT1A1 activity” value [8] is given as 32% and the “Contribution of cytochrome P450 3A4 to metabolism” value [9] is given as about 30%.
